Results on 2 compounds are retold here after ChEMBL document CHEMBL1154352, “Toll-like receptor 7 selective synthetic oligoribonucleotide agonists: synthesis and structure-activity relationship studies” (J Med Chem, 2009).

The target in assay [1] is T1, Toll-like receptor 8 (Homo sapiens) (UniProt Q9NR97).
T1 sequence (whole entry): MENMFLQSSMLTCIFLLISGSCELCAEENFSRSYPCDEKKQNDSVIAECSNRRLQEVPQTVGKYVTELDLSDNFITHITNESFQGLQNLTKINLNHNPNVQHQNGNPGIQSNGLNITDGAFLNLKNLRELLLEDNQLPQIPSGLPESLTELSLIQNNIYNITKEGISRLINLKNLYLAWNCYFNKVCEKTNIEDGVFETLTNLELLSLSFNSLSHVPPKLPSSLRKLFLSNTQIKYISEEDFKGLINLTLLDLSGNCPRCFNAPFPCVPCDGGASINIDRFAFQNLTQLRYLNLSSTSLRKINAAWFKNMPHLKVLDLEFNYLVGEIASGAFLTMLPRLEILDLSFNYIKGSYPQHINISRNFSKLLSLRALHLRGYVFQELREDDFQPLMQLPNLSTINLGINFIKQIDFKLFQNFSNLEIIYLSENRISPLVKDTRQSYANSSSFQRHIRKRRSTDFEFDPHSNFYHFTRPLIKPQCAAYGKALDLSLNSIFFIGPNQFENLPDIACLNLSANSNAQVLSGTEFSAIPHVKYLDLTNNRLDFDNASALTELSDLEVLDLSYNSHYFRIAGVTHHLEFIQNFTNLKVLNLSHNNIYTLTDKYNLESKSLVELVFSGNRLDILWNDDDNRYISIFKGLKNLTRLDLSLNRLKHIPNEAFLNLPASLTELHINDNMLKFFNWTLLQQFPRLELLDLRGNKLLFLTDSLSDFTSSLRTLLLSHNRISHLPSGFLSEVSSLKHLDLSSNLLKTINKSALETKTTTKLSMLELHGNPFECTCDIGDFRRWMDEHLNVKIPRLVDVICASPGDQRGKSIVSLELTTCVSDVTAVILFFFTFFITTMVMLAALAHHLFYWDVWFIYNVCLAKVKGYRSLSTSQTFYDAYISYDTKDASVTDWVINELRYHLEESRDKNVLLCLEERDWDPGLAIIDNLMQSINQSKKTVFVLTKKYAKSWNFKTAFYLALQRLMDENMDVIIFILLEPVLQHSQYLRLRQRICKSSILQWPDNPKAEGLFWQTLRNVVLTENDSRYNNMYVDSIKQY
In words: Activation of human TLR8 expressed in HEK293XL assessed as fold induction of NF-kappaB activity at 50 ug/ml after 18 hrs by reporter gene assay relative to control. The essentials:
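HEK293 cells stably expressing human TLR7 or TLR8, transiently transfected with SEAP reporter plasmid; medium replaced, SIMRA compounds added, 18 h incubation. Supernatant SEAP measured by QuantiBlue; expressed as fold increase in NF-κB activity over PBS control. Tabulated data at 50 μg/mL, representative of three independent experiments.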

Assay [2] relates to Splenocyte. In words: Immunomodulatory activity in C57BL/6 mouse splenocytes bearing TLR7 receptor assessed as IL12 release at 100 ug/ml after 24 hrs by ELISA. It counts as functional, cell-based. In a few lines: (§1)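 C57BL/6 splenocytes in RPMI 1640 with 10% FBS, penicillin/streptomycin, 2 mM L-glutamine, plated at 5 × 10^6 cells/mL; compounds in PBS added, 37 °C for 24 h. Supernatant IL-12 and IL-6 by ELISA; representative of three independent experiments.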
For orientation: ELISA stands for enzyme-linked immunosorbent assay.

For assay [3], the system named is Splenocyte. The assay can be described thus: Immunomodulatory activity in C57BL/6 mouse splenocytes bearing TLR7 receptor assessed as IL6 release at 100 ug/ml after 24 hrs by ELISA. It counts as functional, cell-based. The essentials: as §1
The target of assay [4] is T2, Toll-like receptor 9 (Mus musculus) (UniProt Q9EQU3).
T2 sequence (whole entry): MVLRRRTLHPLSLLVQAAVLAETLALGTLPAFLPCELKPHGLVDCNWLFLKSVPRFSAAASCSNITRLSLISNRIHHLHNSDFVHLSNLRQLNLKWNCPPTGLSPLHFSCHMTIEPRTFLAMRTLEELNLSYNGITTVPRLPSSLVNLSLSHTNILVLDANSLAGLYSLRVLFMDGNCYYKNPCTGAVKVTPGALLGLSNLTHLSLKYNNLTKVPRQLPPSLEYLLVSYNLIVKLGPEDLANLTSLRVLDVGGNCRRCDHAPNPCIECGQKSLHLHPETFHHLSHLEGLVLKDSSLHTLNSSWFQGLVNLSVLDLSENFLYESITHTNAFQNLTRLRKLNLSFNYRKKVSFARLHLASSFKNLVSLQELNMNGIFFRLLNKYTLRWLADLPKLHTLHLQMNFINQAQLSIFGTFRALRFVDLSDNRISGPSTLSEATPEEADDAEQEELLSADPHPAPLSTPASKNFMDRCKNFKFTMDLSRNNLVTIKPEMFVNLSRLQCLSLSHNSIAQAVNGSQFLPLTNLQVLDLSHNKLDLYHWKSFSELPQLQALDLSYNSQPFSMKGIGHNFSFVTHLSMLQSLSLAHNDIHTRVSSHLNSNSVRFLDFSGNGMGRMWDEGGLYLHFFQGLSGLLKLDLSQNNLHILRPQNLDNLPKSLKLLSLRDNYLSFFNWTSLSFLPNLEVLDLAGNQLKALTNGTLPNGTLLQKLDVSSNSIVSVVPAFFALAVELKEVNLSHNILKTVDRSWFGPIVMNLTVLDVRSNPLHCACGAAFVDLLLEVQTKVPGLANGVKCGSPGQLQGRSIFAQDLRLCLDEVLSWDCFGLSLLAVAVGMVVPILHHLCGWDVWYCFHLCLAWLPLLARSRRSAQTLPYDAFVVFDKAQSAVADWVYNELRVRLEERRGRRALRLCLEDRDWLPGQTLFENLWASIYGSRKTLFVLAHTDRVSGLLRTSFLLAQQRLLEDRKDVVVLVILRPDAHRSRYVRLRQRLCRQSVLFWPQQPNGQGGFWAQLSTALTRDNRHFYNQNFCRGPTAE
In words: Activation of mouse TLR9 expressed in HEK293 assessed as induction of NF-kappaB activity reporter gene assay. Type of assay: cell-based.

Activity calls are given as the source filed them. The rule behind the calls is not given here.

Take `Nc1ccn([C@@H]2O[C@H](COP(=O)(S)O[C@H]3[C@@H](O)[C@H](n4cnc5c(N)ncnc54)O[C@@H]3CO)[C@@H](OP(=O)(S)OC[C@H]3O[C@@H](n4ccc(=O)[nH]c4=O)[C@H](O)[C@@H]3OP(=O)(S)OC[C@H]3O[C@@H](n4ccc5c(=O)[nH]c(N)nc54)[C@H](O)[C@@H]3OP(=O)(S)OC[C@H]3O[C@@H](n4cnc5c(N)ncnc54)[C@H](O)[C@@H]3OP(=O)(S)OC[C@H]3O[C@@H](n4ccc5c(=O)[nH]c(N)nc54)[C@H](O)[C@@H]3OP(=O)(S)OC[C@H]3O[C@@H](n4cnc5c(N)ncnc54)[C@H](O)[C@@H]3OP(=O)(S)OC[C@H]3O[C@@H](n4ccc5c(=O)[nH]c(N)nc54)[C@H](O)[C@@H]3OP(=O)(S)OC[C@H]3O[C@@H](n4ccc(N)nc4=O)[C@H](O)[C@@H]3OP(=O)(S)OC[C@H]3O[C@@H](n4ccc(=O)[nH]c4=O)[C@H](O)[C@@H]3OP(=O)(S)OC[C@H]3O[C@@H](n4ccc(=O)[nH]c4=O)[C@H](O)[C@@H]3OP(=O)(S)OCC(O)COP(=O)(S)O[C@H]3[C@@H](O)[C@H](n4ccc(=O)[nH]c4=O)O[C@@H]3COP(=O)(S)O[C@H]3[C@@H](O)[C@H](n4ccc(=O)[nH]c4=O)O[C@@H]3COP(=O)(S)O[C@H]3[C@@H](O)[C@H](n4ccc(N)nc4=O)O[C@@H]3COP(=O)(S)O[C@H]3[C@@H](O)[C@H](n4ccc5c(=O)[nH]c(N)nc54)O[C@@H]3COP(=O)(S)O[C@H]3[C@@H](O)[C@H](n4cnc5c(N)ncnc54)O[C@@H]3COP(=O)(S)O[C@H]3[C@@H](O)[C@H](n4ccc5c(=O)[nH]c(N)nc54)O[C@@H]3COP(=O)(S)O[C@H]3[C@@H](O)[C@H](n4cnc5c(N)nc(N)nc54)O[C@@H]3COP(=O)(S)O[C@H]3[C@@H](O)[C@H](n4ccc5c(=O)[nH]c(N)nc54)O[C@@H]3COP(=O)(S)O[C@H]3[C@@H](O)[C@H](n4ccc(=O)[nH]c4=O)O[C@@H]3COP(=O)(S)O[C@H]3[C@@H](O)[C@H](n4ccc(N)nc4=O)O[C@@H]3COP(=O)(S)O[C@H]3[C@@H](O)[C@H](n4cnc5c(N)ncnc54)O[C@@H]3CO)[C@H]2O)c(=O)n1` (stereo partly drawn): in assay [1], the fold change (FC) amounted to 2.4. The result with Splenocyte [2] and in the assay on Splenocyte [3] was Active. Further, the result in assay [4] was inactive.

As for `Nc1ccn([C@@H]2O[C@H](COP(=O)(S)O[C@H]3[C@@H](O)[C@H](n4cnc5c(N)ncnc54)O[C@@H]3COP(=O)(S)O[C@H]3[C@@H](O)[C@H](n4ccc5c(=O)[nH]c(N)nc54)O[C@@H]3COP(=O)(S)O[C@H]3[C@@H](O)[C@H](n4ccc(=O)[nH]c4=O)O[C@@H]3COP(=O)(S)O[C@H]3[C@@H](O)[C@H](n4ccc(=O)[nH]c4=O)O[C@@H]3COP(=O)(S)O[C@H]3[C@@H](O)[C@H](n4cnc5c(N)ncnc54)O[C@@H]3COP(=O)(S)O[C@H]3[C@@H](O)[C@H](n4cnc5c(N)ncnc54)O[C@@H]3CO)[C@@H](OP(=O)(S)OC[C@H]3O[C@@H](n4ccc5c(=O)[nH]c(N)nc54)[C@H](O)[C@@H]3OP(=O)(S)OC[C@H]3O[C@@H](n4ccc(N)nc4=O)[C@H](O)[C@@H]3OP(=O)(S)OC[C@H]3O[C@@H](n4ccc(=O)[nH]c4=O)[C@H](O)[C@@H]3OP(=O)(S)OC[C@H]3O[C@@H](n4ccc5c(=O)[nH]c(N)nc54)[C@H](O)[C@@H]3OP(=O)(S)OCC(O)COP(=O)(S)O[C@H]3[C@@H](O)[C@H](n4ccc5c(=O)[nH]c(N)nc54)O[C@@H]3COP(=O)(S)O[C@H]3[C@@H](O)[C@H](n4ccc(=O)[nH]c4=O)O[C@@H]3COP(=O)(S)O[C@H]3[C@@H](O)[C@H](n4ccc(N)nc4=O)O[C@@H]3COP(=O)(S)O[C@H]3[C@@H](O)[C@H](n4ccc5c(=O)[nH]c(N)nc54)O[C@@H]3COP(=O)(S)O[C@H]3[C@@H](O)[C@H](n4ccc(N)nc4=O)O[C@@H]3COP(=O)(S)O[C@H]3[C@@H](O)[C@H](n4cnc5c(N)ncnc54)O[C@@H]3COP(=O)(S)O[C@H]3[C@@H](O)[C@H](n4ccc5c(=O)[nH]c(N)nc54)O[C@@H]3COP(=O)(S)O[C@H]3[C@@H](O)[C@H](n4ccc(=O)[nH]c4=O)O[C@@H]3COP(=O)(S)O[C@H]3[C@@H](O)[C@H](n4ccc(=O)[nH]c4=O)O[C@@H]3COP(=O)(S)O[C@H]3[C@@H](O)[C@H](n4cnc5c(N)ncnc54)O[C@@H]3COP(=O)(S)O[C@H]3[C@@H](O)[C@H](n4cnc5c(N)ncnc54)O[C@@H]3CO)[C@H]2O)c(=O)n1` (stereo partly drawn), the fold change (FC) in assay [1] was found to be 0.2. Also, the result with Splenocyte [2] and in the assay on Splenocyte [3] was Active. Further, in assay [4], the outcome was inactive.
